Among the data in the array DNA melting data of Ke et al. (doi:10.1101/2024.01.08.574731) are folding enthalpy and Tm values, retold here.

The nature of data set [1]: folding enthalpy; higher = less favourable; fluorescence melt of hairpins on a sequencing array, two-state fit. Particulars: sodium 0.088 M. The gist of the method:
(§1)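 Cy3 fluorescence of library hairpins on a sequenced MiSeq flow cell, with annealed Cy3 and quencher oligos, was imaged in 50 mM Na-HEPES pH 8.0, 25 mM NaCl in 2.5 °C steps up to 60 °C. Signals were normalised to pre-quench Cy3 and to control variants. Melting temperature and folding enthalpy came from bootstrapped two-state fits, inverse-variance combined over four replicates. Fitted temperatures were raised by 9.35 °C to match UV melts.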

Data set [2] is described as follows: melting temperature; fluorescence melt of hairpins on a sequencing array, two-state fit, raised by 9.35 °C to match UV melts. The conditions noted are these: sodium 0.088 M. Put shortly: as §1

For the sequence GTGTAACCGAAAGGTCAC (((..(((....)))))), the folding enthalpy in data set [1] was -22.6 kcal/mol. Moreover, the Tm in data set [2] was found to be 43.6 °C.
The matching figures for GATCGAAGACTCGATC ((((((....)))))): -30.3 kcal/mol and 48.5 °C.
For GCCATGCGAAAGCAGTGC ((..(((....)))..)), in that order: -15.2 kcal/mol and 39.7 °C.
For GCTTTCGGAAACGAAGGC ((.((((....)))).)), in that order: -35.3 kcal/mol and 50.9 °C.
Regarding GTTTGAGGAAACTTAAGC (.((.((....)).)).), the folding enthalpy in data set [1] was -13.9 kcal/mol. Moreover, in data set [2], the Tm was found to be 31.9 °C.
The matching figures for GATCGGAGAACCGATC ((((((....)))))): -33.8 kcal/mol and 52.6 °C.
Regarding GGTGAGGGAAACCTCGCC ((.((((....)))).)), in data set [1], the folding enthalpy is -36.5 kcal/mol. Further, the Tm in data set [2] came to 58.1 °C.
For GAGCACGGAAACACGCTC ((((..(....)..)))), in that order: -28.3 kcal/mol and 37 °C.
Turning to GTCACGCGAAAGCGGAC (((.(((....)))))), in data set [1], the folding enthalpy was -15.1 kcal/mol. The Tm in data set [2] came to 57 °C.
For GCAGAGCGAAAGCTATGC (((.(((....))).))), in that order: -44.8 kcal/mol and 59.7 °C.
The matching figures for GATCTGAAGCAGATC ((((((...)))))): -27.9 kcal/mol and 45.7 °C.
For GCGTGTGGAAACGTACGC ((((..(....)..)))), in that order: -32.9 kcal/mol and 50.1 °C.
For the sequence GTAATTGGAAACAATTAC (((((((....))))))), the folding enthalpy in data set [1] was -45.9 kcal/mol. For the same sequence, the Tm in data set [2] came to 50.4 °C.
The matching figures for GCAGCTGGAAACAACTGC ((((.((....)).)))): -39.9 kcal/mol and 46.6 °C.
For the sequence GATCGAGAGGTCGATC ((((((....)))))), the folding enthalpy in data set [1] is -19 kcal/mol. In addition, the Tm in data set [2] stood at 50.1 °C.
The matching figures for GGAGGGGGAAACCCCCCC ((.((((....)))).)): -14.9 kcal/mol and 50.9 °C.
For GAACGGGGAAACCCGCTC ((.((((....)))).)), in that order: -16.3 kcal/mol and 45.3 °C.
For GATGCCCGAAAGGGATC (((.(((....)))))), in that order: -17.4 kcal/mol and 45 °C.
GGTTTCCCGAAAGGGACC (((..(((....)))))): the folding enthalpy in data set [1] was -12.3 kcal/mol. Moreover, in data set [2], the Tm was found to be 33.8 °C.
Take GATCTATGCTTAGATC ((((((....)))))): the folding enthalpy in data set [1] was -35.8 kcal/mol. The Tm in data set [2] is 44.5 °C.
The matching figures for GGACGTGGAAACACATCC (((.(((....))).))): -25.9 kcal/mol and 41.1 °C.
In the case of GATCCAATGGTGGATC ((((((....)))))), in data set [1], the folding enthalpy was -29.4 kcal/mol. In addition, the Tm in data set [2] was found to be 48.3 °C.
The matching figures for GCAGTGGGAAACCACCAC (..((((....))))..): -12.2 kcal/mol and 30.6 °C.
For GATCTGCAAACAGATC ((((((....)))))), the folding enthalpy in data set [1] is -35.9 kcal/mol. Moreover, in data set [2], the Tm came to 48.5 °C.
For GATCGAAAGGTCGATC ((((((....)))))), in that order: -28.7 kcal/mol and 47.7 °C.
For GATCTTAAAAAAGATC ((((((....)))))), in that order: -20.3 kcal/mol and 33.7 °C.
As for GACTCGCGAAAGCGCGTC (((.(((....))).))), the folding enthalpy in data set [1] is -23.6 kcal/mol. Also, the Tm in data set [2] stood at 55.9 °C.
On to GGGTCCTCGAAAGAGCCC (((..(((....)))))), for which the folding enthalpy in data set [1] was -15.3 kcal/mol. For the same sequence, in data set [2], the Tm stood at 40 °C.
The matching figures for TGTCTGAAAAGACA (((((....))))): -20.4 kcal/mol and 47.2 °C.
For GCCTGCACGAAAGTGGGC (((..(((....)))))), in that order: -20.3 kcal/mol and 47.3 °C.
For GGGGGTGGAAACGCCCTC (.(((.(....).))).), in that order: -28 kcal/mol and 59.5 °C.
For the sequence GGAAGACCGAAAGGTTCC (((..(((....)))))), the folding enthalpy in data set [1] was -16 kcal/mol. In data set [2], the Tm worked out at 37.4 °C.
For GATGCAGGAAACTGCACC (.(((((....))))).), in that order: -12.7 kcal/mol and 40.5 °C.
The matching figures for GCTGTGCGAAAGCATCGC ((..(((....)))..)): -17.9 kcal/mol and 44.6 °C.
The matching figures for GCGAACGGAAACGCTCAC (.((.((....)).)).): -14.3 kcal/mol and 34 °C.
As to GTCTCCGAAAGGACGAC ((((((....))).))), the folding enthalpy in data set [1] was -27.5 kcal/mol. The Tm in data set [2] was 46.7 °C.
For the sequence GATCGAGACTTCGATC ((((((....)))))), in data set [1], the folding enthalpy is -43.3 kcal/mol. For the same sequence, the Tm in data set [2] was determined as 57.2 °C.
